Hits are enriched below; roughly 1.5% of the tested compounds scored in any of these assays.
Dynein cargo inh: blocks dynein driven cargo transport along microtubules; z-score, hits read low; actives 0.47% (n = 220,000); 3617.4 mouse cells, GR-EGFP nuclear translocation imaging; test concentration mostly 20 µM; stimulated with dexamethasone, 1 µM; stronger effect = lower value;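 active means plate z-score of nuclear minus cytoplasmic receptor signal below a set negative limit, without overly bright fluorescence or cell loss, cut at about -3.5 in these data, passing the limit was not always enough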;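 further: z-score of nuclear minus cytoplasmic ring GR-EGFP intensity difference per well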
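Schedule: 48 h induction, then 1 h compound, then 30 min agonist, 37 °C. Buffer or medium: tetracycline-free induction medium containing charcoal-stripped FBS. Reagent: 1.0 µM final dexamethasone stimulus. Evaluation: nuclear versus cytoplasmic GR-EGFP signal, averaged per well. Signal: high-content fluorescence imaging after fixation.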
bCat nuc transl: alters nuclear translocation of beta-catenin in HeLa cells; immunofluorescence imaging; nuclear translocation activity, % at 5 µM; actives 0.3% (n = 190,000);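 active means nuclear translocation activity above 50% at 5 µM, with a well cell count of 50 or more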;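 further: per-cell ratio of nuclear to cytoplasmic median beta-catenin stain intensity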
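Test system: human HeLa cells, native beta-catenin. Compound dosing: 5 µM primary single dose, 0.1% DMSO, 0.02–20 µM confirmation series. Incubation: compound exposure 24 h at 37°C. Detection: beta-catenin immunostaining with DAPI counterstain, 20x imaging, 6 fields/well. Read-out basis: Nuclear/cytoplasmic beta-catenin signal ratio, % activation.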
Rad51 HR inh: blocks human Rad51 in homologous recombination; Q06609; hRad51 DNA strand exchange, fluorescence dequenching; inhibition, % at 10 µM; actives 0.085% (n = 200,000); AID 1385;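 active means inhibition above 40% at the single screening dose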
Target sequence (Q06609 whole entry, looked up): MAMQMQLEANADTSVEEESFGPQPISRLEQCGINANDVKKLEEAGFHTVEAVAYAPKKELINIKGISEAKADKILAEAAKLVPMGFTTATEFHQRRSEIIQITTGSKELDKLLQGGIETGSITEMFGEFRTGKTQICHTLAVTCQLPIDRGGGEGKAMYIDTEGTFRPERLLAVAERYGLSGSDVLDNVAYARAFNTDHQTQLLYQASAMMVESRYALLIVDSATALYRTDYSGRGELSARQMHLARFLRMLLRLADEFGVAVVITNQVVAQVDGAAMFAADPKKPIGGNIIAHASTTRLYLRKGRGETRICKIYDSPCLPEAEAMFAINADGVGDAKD
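Assay system: Human Rad51 nucleoprotein filaments preassembled on unlabelled ssDNA | Reagent: Donor/quencher-labelled 47-bp dsDNA substrate | Doses: One concentration, 10 µM final | Times: 37 °C 15-min filament assembly, 30-min compound preincubation, 15-min exchange | Technique: Fluorescein emission 520 nm, excitation 485 nm | Benchmarks: Plate control and blank wells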
MT stabilize HCS: microtubule stabilizers in HeLa cells. HeLa tubulin immunostaining HCS, 24 h; share of cells brighter than vehicle mean+2SD. % tubulin-high responders, % at 10 µM. actives 0.83% (n = 200,000). AID 2205;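 active means plate Z-score above 3 for both tubulin-high and condensed-nucleus cell shares, with cell loss under 80%, at 10 µM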;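 further: anti alpha tubulin signal scored within the nucleus-defined area of each cell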
Tb hexokinase: T. brucei hexokinase 1 inhibition. inhibition, % at 10 µM. recombinant TbHK1, G6PDH-coupled NADH A340. actives 0.11% (n = 220,000). AID 1430;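 active means inhibition of 50% or more in the single-dose primary screen; inactive means inhibition below 50%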
Large screens that a line does not name were inactive.

Cc1noc(C)c1COc1cccc(C(=O)Nc2ccc3c(c2)OCO3)c1	MT stabilize HCS 17
CCc1ccc(N/C(N)=N/c2nc(CSc3ccccn3)cc(=O)[nH]2)cc1	MT stabilize HCS 17
COc1cccc(C(=O)/C=C/c2ccc(OCC#N)c(OC)c2)c1	none (no result: Rad51 HR inh)
CSc1nc2ccccc2cc1/C=C(\C#N)c1ccccc1	MT stabilize HCS 36
CCOc1cc(N2CCOCC2)c(OCC)cc1NC(=O)CCS(=O)(=O)c1ccc(Cl)cc1	none
Cc1ccc(/C=N/NC(=O)c2cc(-c3cccnc3)nc3ccccc23)cc1	bCat nuc transl 83
C[C@@H]1CN(C2CCN(Cc3nc(C(c4ccccc4)c4ccccc4)no3)CC2)C[C@H](C)O1	none
COc1ccc(Cl)cc1N1Cc2ccccc2C1	none
COc1cccc(NC(=O)c2cc(-c3cccnc3)nc3c(Cl)cccc23)c1	Rad51 HR inh 45
CCOc1ncccc1C(=O)NCc1ccc(OC)cc1	MT stabilize HCS 36 (no result: Dynein cargo inh)
Clc1ccc(N=c2ssnc2Cl)cc1	Dynein cargo inh -4.3
COc1cccc(NC(=O)C2CCCN(S(=O)(=O)c3cccc4nonc34)C2)c1 (stereo unspecified)	none
COc1ccccc1N1CCN(c2nc(C)nc3c2oc2ccccc23)CC1	bCat nuc transl 81, MT stabilize HCS 20
S=C(Nc1ccc(Cl)cc1)NC1CCN(Cc2ccccc2)CC1	none
COc1ccc(C2C(C(=O)NCCCN3CCOCC3)c3ccccc3C(=O)N2c2ccc(OC)cc2)cc1 (stereo unspecified)	none
Cc1cc(/C=C2\SC(=S)NC2=O)c(C)n1-c1cccc(O)c1	none (no result: MT stabilize HCS)
O=C(O)c1cc([N+](=O)[O-])ccc1NCCCc1ccccc1	none (no result: Dynein cargo inh, bCat nuc transl, MT stabilize HCS, Tb hexokinase)
CCN(CC)c1ccc(NC(=O)c2ccc3c(c2)c(C)c(C)n3C)cc1	MT stabilize HCS 14 (no result: bCat nuc transl)
CCN1C/C(=C\c2cccc([N+](=O)[O-])c2)C(=O)/C(=C/c2cccc([N+](=O)[O-])c2)C1	Dynein cargo inh -3.7, MT stabilize HCS 28
COc1cccc(CN2CCNC(=O)C2CC(=O)N2CCOc3ccccc3C2)c1OC (stereo unspecified)	none (no result: Rad51 HR inh)
N#CC1=C(SCC(=O)Nc2nccs2)NC(=O)CC1c1ccccc1 (stereo unspecified)	MT stabilize HCS 40 (no result: bCat nuc transl)
Cc1cc(C)n(-c2nc(SCC(=O)O)c3c4c(sc3n2)COC(C)(C)C4)n1	none (no result: Rad51 HR inh, MT stabilize HCS)
O=C(N/N=C/c1ccsc1)c1cc(-c2ccncc2)nc2ccccc12	MT stabilize HCS 13
Cc1noc(C)c1COc1cccc(C(=O)OC(C)C(=O)Nc2ccc3c(c2)OCO3)c1 (stereo unspecified)	bCat nuc transl 95, MT stabilize HCS 26
CCOc1ccc2[nH]c(=O)c(CN(Cc3ccc(F)cc3)C(=O)c3ccco3)cc2c1	MT stabilize HCS 47
CC1=C(C(=O)c2ccccc2)C(c2ccc(OC(F)F)cc2)NC(=S)N1 (stereo unspecified)	MT stabilize HCS 22
CCCC(=O)Nc1nc2ccc(C(=O)OCC)cc2s1	none
Clc1ccc(Cn2ncc3c(NCc4ccccc4)ncnc32)c(Cl)c1	MT stabilize HCS 17 (no result: Rad51 HR inh)
Cc1nc(N2CCC(C)CC2)c2oc3ccccc3c2n1	MT stabilize HCS 24
O=C1CC(c2nc3ccccc3[nH]2)CN1c1ccccc1F (stereo unspecified)	none
O=C(COc1cccc2cccnc12)N/N=C1\SCC(=O)N1Cc1ccccc1	none (no result: bCat nuc transl)
Oc1ccc(-c2nc(-c3ccc(O)c(O)c3)cs2)cc1	bCat nuc transl 66, MT stabilize HCS 15
Oc1ccc(-c2csc(-c3cccnc3)n2)c(O)c1	MT stabilize HCS 12
CC(C)(C)NC(=O)NC(=O)CN1CCCc2ccccc21	none (no result: Rad51 HR inh)
Cc1nc(/C=C/c2ccccc2)[nH]c(=O)c1-c1ccccc1	MT stabilize HCS 9.2
COCCn1c(SCC(=O)Nc2ncc(Cl)c(C)c2Cl)nc2ccccc21	none
CC[n+]1c(/C=C(\C)OC)sc2ccccc21	none
O=[N+]([O-])c1cnc(Sc2ccncn2)s1	Dynein cargo inh -5.1 (no result: MT stabilize HCS)
OC(COc1ccc2c(c1)CCC2)Cn1cnc2ccccc21 (stereo unspecified)	Rad51 HR inh 128 (no result: bCat nuc transl)
CC(=O)c1ccc(NC(=S)NC2CCCC(C)C2C)cc1 (stereo unspecified)	none
O=C(N/N=C/c1ccc2c(c1)OCO2)c1cc(-c2ccncc2)nc2ccccc12	MT stabilize HCS 21
C=CCc1cc(C=O)cc(OCC)c1OCc1ccc(Cl)cc1	none (no result: Rad51 HR inh)
COCCN1Cc2cccc(C(=O)NCc3cccnc3)c2C1=O	none (no result: bCat nuc transl)
CC1=Nc2ccccc2/C1=C\c1nc(-c2ccccc2)oc1O	none
COC(=O)CSC1=C(C#N)C(c2ccc(F)cc2)CC(=O)N1 (stereo unspecified)	none
CC(=O)Nc1ccc2nc(NC(=O)CCc3ccccc3)sc2c1	none
COc1ccccc1C(=O)NNC(=O)C(=O)NC(C)C	none
O=C(NCC1CCCO1)c1ccc(Br)o1 (stereo unspecified)	Rad51 HR inh 41
CC(=O)Nc1ccc(NC(=O)C(C)Oc2ccc(Cl)cc2Cl)cc1 (stereo unspecified)	none
COc1ccc(/C=C2\CCCC3C2=NC(=S)NC3c2ccc(OC)cc2)cc1 (stereo unspecified)	bCat nuc transl 56 (no result: Rad51 HR inh)
COc1ccc(CCN2C(=O)c3[nH]nc(-c4ccccc4O)c3C2c2cccc(Cl)c2)cc1 (stereo unspecified)	MT stabilize HCS 20
CCSC1=NCCN1C(=O)c1ccc(S(=O)(=O)N(C)C)cc1	Rad51 HR inh 41
O=c1c2ccccc2sn1-c1cc(S(=O)(=O)N2CCOCC2)ccc1N1CCOCC1	Dynein cargo inh -6.5, Tb hexokinase 50
CNNC(=O)C(=O)NNS(=O)(=O)c1ccccc1	none
COc1ccc(/C=C/C(=O)NC(=S)NNC(=O)c2ccco2)cc1	MT stabilize HCS 33
O=C(Nc1ccccc1)N1CCC(c2nc(-c3ccc(S(=O)(=O)N4CCOCC4)cc3)no2)CC1	MT stabilize HCS 26
CC(C)CNC(=O)c1cccc(NC(=O)CSc2ccccc2)c1	none
O=C1NC(=Nc2ccccc2)S/C1=C\C=C\c1ccco1	MT stabilize HCS 17
COc1ccc(C2c3c(-c4ccccc4O)n[nH]c3C(=O)N2CCc2ccc(OC)c(OC)c2)cc1 (stereo unspecified)	none (no result: bCat nuc transl)
C#CCNC(=O)C1CCN(c2ccc(S(=O)(=O)N3CCOCC3)cc2Cl)CC1	none
CCOC(=O)N1CCC2(CC1)C(C#N)=C(N)OC1=C2C(=O)CCC1	none
Cc1ccc(C2=NNC(C(O)C(O)C(O)C(O)CO)S2)cc1 (stereo unspecified)	MT stabilize HCS 42
C=CCNC(=O)/C(C#N)=C/c1c(N2CC(C)OC(C)C2)nc2ccccn2c1=O (stereo unspecified)	none
COC(=O)CSC1=C(C#N)C(c2ccc(C)o2)CC(=O)N1 (stereo unspecified)	MT stabilize HCS 17
CCOC(=O)N1CCN(C(=O)CSCC(=O)N=c2sc3ccccc3n2C)CC1	Rad51 HR inh 105

High-throughput results (PubChem BioAssay)
